# Compound activity (PubChem)
# A3A deaminase = blocks human APOBEC3A ssDNA deamination | P31941 | recombinant A3A, FAM/TAMRA ssDNA deamination fluorescence | inhibition, % at 20 µM | 330,000 compounds, 0.41% hits | AID 493011;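 active means at least 40% inhibition at 20 µM here, with at most 30% in a related deaminase screen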;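 further: plate controls were A3A with DMSO for no effect and wells lacking A3A enzyme for full effect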
# TbMetRS inhib = blocks T. brucei methionyl-tRNA synthetase activity; 360,000 compounds, 0.4% hits; AID 624268; inhibition, % at 11.9 µM; purified T. brucei MetRS, ATP depletion, Kinase-Glo luminescence;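 active means inhibition above a per-plate cutoff of the control wells' mean inhibition plus 3 SD, cut at about 5.5% in these data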;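 further: 0% = DMSO wells median and 100% = median of wells with control inhibitor compound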
#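 Dosing: 11.9 µM single point; system: parasite MetRS enzyme; technique: luminescence of leftover ATP; times: 15 min enzyme-compound preincubation, 2 h reaction, 10 min detection, 25 °C; replicates: each compound tested once; read-out basis: percent inhibition relative to median high and low control wells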
# PHOSPHO1 block = inhibitors of human PHOSPHO1 phosphatase; recombinant PHOSPHO1, absorbance phosphatase assay; inhibition, % at 13.3 µM; 290,000 compounds, 1.1% hits; AID 1565; in the data active means inhibition above about 60%
# p-CIP stab down = p/CIP protein destabilization; F442A p/CIP-EGFP cells, EGFP fluorescence, 16 h; 290,000 compounds, 0.01% hits; Q05BA5; decrease of EGFP signal, % at 10 µM;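 active means EGFP signal decrease of at least 30% at 10 µM or well 3 SD below plate mean, unless failing retest; inactive means the rest, including hits failing retest or dose response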
# A3G deaminase = inhibitors of human APOBEC3G DNA deaminase | 330,000 compounds, 0.28% hits | inhibition, % at 20 µM | recombinant A3G, ssDNA deamination FAM/TAMRA fluorescence | Q9HC16;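 active means inhibition of at least 40% at 20 µM, with no more than 30% in the related APOBEC3A deaminase screen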;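 further: plate controls were DMSO wells with A3G for no effect and wells lacking A3G enzyme for full effect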
# Target sequence (Q9HC16 whole entry, looked up): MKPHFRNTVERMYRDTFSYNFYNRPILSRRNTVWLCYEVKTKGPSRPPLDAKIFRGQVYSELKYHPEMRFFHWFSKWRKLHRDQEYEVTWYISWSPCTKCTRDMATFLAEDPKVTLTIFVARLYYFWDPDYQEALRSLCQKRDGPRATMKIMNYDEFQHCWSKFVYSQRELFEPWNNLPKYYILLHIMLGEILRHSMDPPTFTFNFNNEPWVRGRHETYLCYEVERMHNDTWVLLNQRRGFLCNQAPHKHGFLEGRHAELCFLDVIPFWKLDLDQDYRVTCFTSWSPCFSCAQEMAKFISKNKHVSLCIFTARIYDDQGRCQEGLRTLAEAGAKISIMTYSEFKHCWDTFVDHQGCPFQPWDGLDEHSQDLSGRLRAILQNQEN
# TbMetRS confirm = confirmation of Trypanosoma brucei MetRS inhibitors. shares compounds with TbMetRS inhib. T. brucei MetRS enzyme, luminescence (ATP depletion). inhibition, % at 11.9 µM. 1,400 compounds, 93% hits; in the data active means inhibition above about 7%
# Jurkat cytotox = kills Jurkat cells in T. brucei MetRS counterscreen; shares compounds with TbMetRS inhib; Jurkat cells viability, ATP luminescence; inhibition, % at 8.3 µM; 1,400 compounds, 12% hits; AID 624413; in the data active means inhibition above about 15%;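 further: 0% = vehicle and 100% = reference inhibitor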
# Tb MetRS inh FP = orthogonal test for Trypanosoma brucei MetRS inhibitors; purified T. brucei MetRS, fluorescence polarization; inhibition, % at 11.9 µM; shares compounds with TbMetRS inhib; AID 651607; 1,400 compounds, 44% hits; in the data active means inhibition above about 17%;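 further: 0% = vehicle wells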
# An asterisk follows results filed as active; x = not tested or not shown. Shown are actives, neighbours in structure and some others; about 1.8% of the full set was active somewhere.
SMILES,A3A deaminase,TbMetRS inhib,PHOSPHO1 block,p-CIP stab down,A3G deaminase,TbMetRS confirm,Jurkat cytotox,Tb MetRS inh FP
Cn1c(SCC(=O)Nc2ccc3cn[nH]c3c2)nnc1-c1cnccn1,-0.8,7.8*,3.3,-2.8,-2.7,14.2*,-4.2,9.0
c1ccc(CNc2nc3ccccc3[nH]2)cc1,-3.5,25.7*,4.9,0.2,-5.0,34.9*,8.8,19.9*
O=C(Nc1ccccc1C(=O)NCc1ccco1)c1ccccc1,-5.0,-0.3,6.4,-4.4,-5.3,x,x,x
COc1ccc(C)cc1S(=O)(=O)N1CCC(C(=O)N2CCN(C)CC2)CC1,-3.2,-0.4,4.9,2.2,-4.7,x,x,x
COc1cccc(NC(=O)CN(C)CC(=O)Nc2ccc(Br)cc2)c1,-3.6,11.3*,-17.0,2.9,-10.8,19.7*,2.8,22.6*
S=c1[nH]nc(Cc2n[nH]c(=S)n2-c2ccccc2)n1-c1ccccc1,-4.3,-0.1,11.4,-3.9,-3.1,x,x,x
CC(C(=O)Nc1cccc([N+](=O)[O-])c1)n1nnc2ccccc21 (stereo not given),0.9,19.7*,42.0,-1.0,0.7,31.2*,5.4,9.6
N#Cc1ccccc1S(=O)(=O)N1CCN(C(=O)c2ccc(-n3cncn3)c([N+](=O)[O-])c2)CC1,-3.2,0.5,x,x,-1.8,x,x,x
CCN1CCN(c2ccc(NC(=O)c3ccc4c(c3)OCO4)cc2)CC1,-0.3,-0.8,24.3,-8.1,-1.7,x,x,x
CC(=O)c1cccc(NC(=O)C(C)N(C)CC(=O)Nc2ccc(Cl)cc2)c1 (stereo not given),-0.8,35.0*,18.9,-14.4,-0.3,52.7*,6.2,24.8*
CC(C)(C)[C@H]1COC(=O)[C@H](Cc2ccc(F)cc2)CC/C=C/C[C@@H](CC(=O)N[C@H](CO)Cc2ccccc2)C(=O)N1,3.5,-0.1,x,x,-1.5,x,x,x
O=C(NCC(O)COc1ccc([N+](=O)[O-])cc1)Nc1ccccc1 (stereo not given),0.3,41.6*,3.2,-3.1,-2.3,61.9*,1.8,41.0*
CCn1c(NCc2cc(OC)c(OC)c(OC)c2)nc2ccccc21,-4.6,4.1,19.1,5.0,5.7,x,x,x
COc1ccccc1N1CCN(C(=O)c2noc(C(C)C)c2[N+](=O)[O-])CC1,-8.0,-0.7,42.2,3.0,-9.7,x,x,x
CC(=O)Oc1ccc(N2C(=O)C3C4C=CC(CO)(O4)C3C2=O)cc1 (stereo not given),6.5,0.2,24.6,-2.6,24.3,x,x,x
O=C(CNC(=O)C1COc2ccccc2O1)N/N=C/c1ccc(O)cc1O (stereo not given),0.3,11.7*,-3.9,-7.7,-9.5,35.7*,51.9*,17.5*
COc1ccc(Br)cc1/C=c1\sc2nc(-c3ccco3)nn2c1=O,98.5,0.3,-7.5,-7.5,87.4,x,x,x
Cc1ccc2[nH]c(CSc3ccccc3)cc(=O)c2c1,1.9,10.7*,29.9,-21.9,-2.9,22.7*,4.9,-2.0
O=C(Nc1ccccc1)Nc1ncc([N+](=O)[O-])s1,0.0,6.4*,47.6,-20.2,-5.5,10.4*,63.3*,-3.1
Cc1cccc(-c2n[nH]c(=S)n2C)c1,-12.3,-1.1,-31.6,-0.1,35.7,x,x,x
Cc1ccc2nc(/C(C#N)=C/c3ccc(-c4ccccc4C(=O)O)o3)[nH]c2c1,1.7,6.0*,32.6,-103.1,-20.5,21.7*,4.2,4.0
Cc1cc(-c2ccc(C(C)C)c(S(=O)(=O)N3CCN(c4ccccn4)CC3)c2)on1,-1.3,8.0*,29.0,12.4,-4.3,12.4*,50.5*,4.2
Cc1ccc(C2(c3ccccc3)NC(=O)N(CC(=O)N3CC(=O)Nc4ccccc43)C2=O)cc1C (stereo not given),0.4,-0.5,x,x,-4.4,x,x,x
COc1ccc(CN(C(=O)c2ccc(-c3ccccc3)[nH]2)C(C(=O)NC(C)(C)C)c2ccncc2)cc1 (stereo not given),0.7,76.2*,-9.8,-4.2,8.4,33.5*,7.7,15.9
COc1ccc(NC(=O)C(NC(C)=O)C(=O)Nc2ccc(F)cc2)cc1 (stereo not given),-3.8,9.6*,-7.0,0.4,-7.9,19.2*,-5.9,0.3
O=C(CNC(=O)c1cccs1)OCC(=O)c1ccc([N+](=O)[O-])cc1,-0.6,0.7,15.8,-5.2,-9.6,x,x,x
CC1(NS(=O)(=O)c2ccc(Cl)s2)CCS(=O)(=O)C1 (stereo not given),1.0,-0.2,x,x,-4.8,x,x,x
